High-throughput results (PubChem BioAssay)
Shown are actives, neighbours in structure and some others; about 1.3% of the full set was active somewhere.
PP1 counter: counter-screen for PP5 inhibitors: inhibitors of human PP1-alpha; P62136; purified PP1alpha, OMFP fluorescence; inhibition, % at 6.7 µM; 320,000 tested, 0.9% active; AID 2235;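 active means inhibition above the mean inhibition of all tested compounds plus 3 SD, computed separately for each screening campaign, cut at about 15% in these data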
Target sequence (P62136 whole entry, looked up): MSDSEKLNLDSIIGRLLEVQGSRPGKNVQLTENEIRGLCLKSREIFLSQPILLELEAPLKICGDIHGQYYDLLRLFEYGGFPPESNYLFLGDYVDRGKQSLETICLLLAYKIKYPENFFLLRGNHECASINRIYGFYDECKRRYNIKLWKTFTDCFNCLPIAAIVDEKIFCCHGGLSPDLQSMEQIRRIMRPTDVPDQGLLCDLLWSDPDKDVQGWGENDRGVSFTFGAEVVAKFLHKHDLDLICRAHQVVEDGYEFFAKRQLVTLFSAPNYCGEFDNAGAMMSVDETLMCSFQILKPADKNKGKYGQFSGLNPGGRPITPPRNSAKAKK
NR2E3 ag-1: agonists of human nuclear receptor NR2E3. Q9Y5X4. GST-NR2E3/biotin-RetCOR TR-FRET, 1536-well. inhibition of corepressor binding, % at 4.78 µM. 320,000 tested, 0.12% active. AID 2300;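 active means percent inhibition above the cutoff of mean plus 3 SD of all tested compounds, set per screening campaign, cut at about 20% in these data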;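 further: 0% = DMSO wells and 100% = biotin wells as full block of FRET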
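Material: NR2E3–RetCOR corepressor complex | Quantity: 1.35 nM GST-tagged NR2E3 final | Schedule: 5 h at 4 °C | Replication: Singlicate compound wells | Reagent: RetCOR corepressor, biotinylated, 7 nM | Controls: Biotin wells as high control, 0.6% DMSO wells as low control | Signal: TR-FRET, Eu(K)-anti-GST donor, streptavidin-D2 acceptor, ex 340, em 617/671 nm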
PP5 primary: inhibitors of human protein phosphatase 5 (PP5); purified PP5c, OMFP substrate fluorescence; inhibition, % at 6.7 µM; 320,000 tested, 0.18% active;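 active means inhibition above the campaign's mean inhibition across all tested compounds plus 3 SD, cut at about 9.5% in these data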;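 further: 0% = DMSO only and 100% = 100 µM cantharidin control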
NR2E3 ag-2: agonists of human NR2E3 nuclear receptor. Q9Y5X4. 360,000 tested, 0.35% active. CHO-S Gal4-NCOR/VP16-NR2E3 two-hybrid, luciferase. inhibition of corepressor binding, % at 3.98 µM;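 active means inhibition above the mean of all tested compounds plus 3 SD, cut at about 70% in these data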;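 further: 0% = DMSO with NR2E3 transfected cells and 100% = cells lacking NR2E3 construct; higher means lower luciferase signal from less NR2E3 corepressor binding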
PP1 inh confirm: human PP1 phosphatase inhibition, confirmation | 1,900 tested, 52% active | inhibition, % at 6.7 µM | shares compounds with PP1 counter | purified PP1alpha, OMFP substrate fluorescence;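 active means mean PP1 inhibition above a set limit taken from the earlier primary screen, cut at about 15% in these data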
PP5 counter: inhibits human PP5 phosphatase in PP1 counter-screen; purified PP5c, OMFP fluorescence; 1,900 tested, 4% active; shares compounds with PP1 counter; inhibition, % at 6.7 µM;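 active means mean PP5 inhibition over triplicate wells above about 9.5% taken from the earlier PP1 screen, limit read from the data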
NR2E3 agonist cf: confirmation of human NR2E3 nuclear receptor agonists; 360 tested, 39% active; cell-free NR2E3 corepressor release, TR-FRET, 5 h; shares compounds with NR2E3 ag-1; activation (reported as inhibition), % at 3.98 µM; in the data active means activation above about 20%
PPARg-NCOR2 ag: counter-screen for NR2E3 agonists: human PPARgamma-NCOR2 interaction agonists | TR-FRET PPARg-NCOR2 coregulator interaction, biochemical | inhibition, % at 3.98 µM | 360 tested, 45% active | shares compounds with NR2E3 ag-1; in the data active means inhibition above about 20%;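 further: 0% = DMSO vehicle and 100% = wells without protein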
* marks the source's active call; other numbers are inactive results; nt = no result given.

SMILES	PP1 counter	NR2E3 ag-1	PP5 primary	NR2E3 ag-2	PP1 inh confirm	PP5 counter	others
NC(N)=N/N=C/c1ccc(N(c2ccccc2)c2ccccc2)cc1	38*	2	6	25	25*	-3
Cc1ccc(C[n+]2c(-c3ccc(C)cc3)cc(-c3ccc(C)cc3)cc2-c2ccc(C)cc2)cc1	24*	1	2	99*	-6	1
CCN(CC)S(=O)(=O)N1CCC(C(=O)N2CCC3(CC2)OCCO3)CC1	1	0	-2	13	nt	nt
N#Cc1c(Br)n(C2OC(CO)C(O)C2O)c2ncnc(N)c12 (stereo unspecified)	nt	nt	nt	43	nt	nt
CCCCCCn1c(=O)c(C(=O)Nc2ncccc2C)c(O)c2ccccc21	26*	2	5	0	18*	-2
O=c1[nH]c(O)c(/C=C2/C=CC(c3cc(Cl)ccc3Cl)=N2)c(=O)[nH]1	19*	1	-2	-14	47*	-6
Clc1ccc(C(c2ccc(Cl)cc2)n2cc[n+](CC(OCc3ccc(Cl)cc3Cl)c3ccc(Cl)cc3Cl)c2)cc1 (stereo unspecified)	52*	1	5	-7	35*	9
O=C(O)C1C2CCC(O2)C1C(=O)NC1CCCCC1 (stereo unspecified)	73*	0	76*	0	48*	56*
O=C(O)CC1OCC=C2CN3CCC45C6=CC(=O)C(=O)C([N+](=O)[O-])=C6NC4C1C2CC35 (stereo unspecified)	33*	17	21*	-39	53*	2
CC(C)N(CC(O)c1cccc([N+](=O)[O-])c1)C(C)C (stereo unspecified)	-18	10	2	24	nt	nt
C1=CC(Cc2cncs2)c2ccccc21 (stereo unspecified)	2	2	0	-20	nt	nt
COc1cccc(-n2c(O)c(C=NCCN3CCOCC3)c(=O)[nH]c2=O)c1	-1	4	3	0	nt	nt
CCCCn1c(=O)c(C(=O)Nc2ncccc2C)c(O)c2ccccc21	28*	5	2	-33	26*	-1
O=c1oc2ccccc2c(O)c1C(c1ccc([N+](=O)[O-])cc1)c1c(O)c2ccccc2oc1=O	nt	nt	nt	10	nt	nt
O=C1CCC2(O)C3Cc4ccc(O)c5c4C2(CCN3Cc2ccoc2)C1O5 (stereo unspecified)	nt	nt	nt	-11	nt	nt
c1cncc(C2CCCCN2)c1 (stereo unspecified)	-4	0	5	-6	nt	nt
O=C1NC(=S)N(c2ccc(F)cc2)C(=O)/C1=C/c1ccco1	40*	5	0	nt	68*	1
COc1ccc(OC)c(N2C(=O)/C(=C/c3ccco3)C(=O)NC2=S)c1	68*	15	0	nt	17*	-4
CCc1ccc(OCC(=O)N2CCN(Cc3ccc4c(c3)OCO4)CC2)cc1	5	1	-1	0	nt	nt
COc1ccc(OC)c(CC(=O)O)c1	-3	3	-4	0	nt	nt
COc1cc(NC(=O)CN2C3CCC2CC(O)(c2cccnc2)C3)cc(OC)c1 (stereo unspecified)	-7	1	0	-1	nt	nt
O=C(O)C1C2CCC(O2)C1C(=O)Nc1ccc(Cl)cc1 (stereo unspecified)	63*	3	69*	-6	18*	26*
O=C(Nc1ccc(Cl)cc1)N1CC1	nt	nt	nt	-45	nt	nt
Clc1ccc(COC(Cn2ccnc2)c2ccc(Cl)cc2Cl)cc1 (stereo unspecified)	29*	-1	2	-10	20*	2
O=C1C(=O)c2ccccc2-c2ccccc21	40*	37*	4	68	nt	nt	NR2E3 agonist cf=39*;PPARg-NCOR2 ag=84*
SMILES	PP1 counter	NR2E3 ag-1	PP5 primary	NR2E3 ag-2	PP1 inh confirm	PP5 counter	others
CCCCCn1c(=O)c(C(=O)Nc2ccccc2C)c(O)c2ccccc21	-2	2	2	-60	nt	nt
C=C1C(=O)OC2C1CCC(C)C1(O)C=CC(=O)C21C (stereo unspecified)	nt	nt	nt	33	nt	nt
CCCCOC(=O)C1=C(N)OC2=C(C(=O)CCC2)[C@]12C(=O)N(C)c1ccccc12	0	0	-3	3	nt	nt
N=Cc1c(O)n(-c2ccc(C34CC5CC(CC(C5)C3)C4)cc2)c(=O)[nH]c1=O	20*	-1	5	37	22*	4
CN1C(=O)N(C)C(=O)C2(Cc3cc(N)ccc3N3CCN(c4ccccc4F)CC32)C1=O (stereo unspecified)	23*	-4	2	nt	32*	1
CN1/C(=C\C=C2C(=O)NC(=O)NC2=O)C(C)(C)c2ccccc21	1	0	2	-11	nt	nt
Cc1ccccc1-n1c(-c2ccc([N+](=O)[O-])cc2)nc2ccccc2c1=O	-3	-1	3	-14	nt	nt
O=C1C2CCCC1C(N1CCCCC1)CC2 (stereo unspecified)	nt	nt	nt	16	nt	nt
CN1CCN2c3ccc(N)cc3CC3(C(=O)NC(=O)NC3=O)C2C1 (stereo unspecified)	nt	nt	nt	-8	nt	nt
C=Cc1cc(OC)c2c(c1)c(=O)oc1c2cc(OC)c2c(O)ccc(C3OC(C)C(O)C(C)(O)C3O)c21 (stereo unspecified)	nt	nt	nt	-26	nt	nt
COCCNC(=O)c1c(NC(=O)c2ccc(Br)o2)n(Cc2ccccc2)c2nc3ccccc3nc12	-5	23*	9	-6	nt	nt	NR2E3 agonist cf=-2;PPARg-NCOR2 ag=5
c1cncc(C2Nc3cccc4cccc(c34)N2)c1	23*	-3	1	0	-5	-1
C=C1C(=O)O[C@H]2C[C@@H](C)[C@@H]3C=CC(=O)[C@@]3(C)C[C@H]12	-5	-5	-2	nt	nt	nt
COc1ccc(NC(=O)C2C3CCC(O3)C2C(=O)O)c(OC)c1 (stereo unspecified)	75*	2	76*	-34	29*	46*
Clc1ccc(CSC(Cn2ccnc2)c2ccc(Cl)cc2Cl)cc1 (stereo unspecified)	26*	1	5	3	20*	3
CC1Oc2cc3c(-c4c(O)cc(O)c5c(O)c6c(cc45)OC(C)C(C)C6=O)c(O)cc(O)c3c(O)c2C(=O)C1C (stereo unspecified)	57*	6	5	-8	25*	2
CN(C)C1C(=O)C(C(N)=O)=C(O)C2(O)C(=O)C3=C(O)c4c(O)cccc4C(C)(O)C3C(O)C12 (stereo unspecified)	33*	6	4	-36	-4	-4
